Reference: ChEMBL document CHEMBL3097988, “Synthesis and characterization of new N-(4-(4-chloro-1H-imidazol-1-yl)-3-methoxyphenyl)amide/sulfonamide derivatives as possible antimicrobial and antitubercular agents” (2014)
In brackets after ≈: the same amount, converted by molar mass.

Experiments:
Type in all cases: functional
[1] = tested on: Rhizopus; test: Antimicrobial activity against Rhizopus sp. after 3 to 4 days by serial plate dilution method
Summary of the method: (§1)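 Fungal MIC by serial plate dilution. Sabouraud agar (peptone, D-glucose, agar; pH 5.7) plates seeded with saline spore suspension, dried 1 h at 37 °C. Wells punched and filled with compound in DMSO; DMSO-only control. Triplicate plates held 3–4 days at 37 °C; inhibition zone diameter measured. Amphotericin B positive control. Tested range […] per mL.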

[2] = tested on: Candida albicans; test: Antimicrobial activity against Candida albicans after 3 to 4 days by serial plate dilution method; summary of the method: as §1
[3] = tested on: Mycolicibacterium fortuitum; test: Antimicrobial activity against Mycobacterium fortuitum ATCC 19542 after 7 days by resazurin assay; conditions: ATCC 19542, 168 h
[4] = tested on: Mycobacterium tuberculosis; test: Antimicrobial activity against Mycobacterium tuberculosis H37Rv ATCC 27294 at 1 to 100 ug/ml after 7 days by resazurin assay
Summary of the method: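 Preliminary screen at three concentrations (1, 10 and 100) by resazurin microtitre assay. Cultures were grown in Middlebrook 7H9 with 10% OADC, and compounds came from 2 mg/mL DMF stocks with DMF controls. Plates were incubated 7 days at 37 °C, and resazurin colour was read after 1 h. Inhibition was scored as no blue-to-pink change.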

[5] = tested on: Aspergillus flavus; test: Antimicrobial activity against Aspergillus flavus after 3 to 4 days by serial plate dilution method; summary of the method: as §1
[6] = tested on: Escherichia coli; test: Antimicrobial activity against Escherichia coli ATCC 25922 after 16 to 18 hrs by […]
[7] = tested on: Staphylococcus aureus; test: Ratio of ciprofloxacin MIC to compound MIC for Staphylococcus aureus ATCC 25923
[8] = tested on: Klebsiella pneumoniae; test: Antimicrobial activity against Klebsiella pneumoniae ATCC 13883 after 16 to 18 hrs by serial plate dilution method
Summary of the method: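 Bacterial MIC by serial dilution in Mueller-Hinton broth adjusted to pH 5.0 with phosphate buffer. Tubes inoculated with standardized bacterial suspension, incubated 16–18 h at 37 °C. MIC read as lowest concentration with no visible growth. Range […] per mL. DMSO as negative control, ciprofloxacin as positive control.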

[9] = tested on: Klebsiella pneumoniae; test: Ratio of ciprofloxacin MIC to compound MIC for Klebsiella pneumoniae ATCC 13883
[10] = tested on: Mycolicibacterium smegmatis; test: Antimicrobial activity against Mycobacterium smegmatis (MC2) ATCC 19420 after 7 days by resazurin assay; conditions: (MC2) ATCC 19420, 168 h
[11] = tested on: Mycobacterium tuberculosis; test: Antimicrobial activity against Mycobacterium tuberculosis H37Rv ATCC 27294 after 7 days by resazurin assay; conditions: H37Rv ATCC 27294, 168 h
Summary of the method: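 Resazurin microtitre assay. Cultures were grown in Middlebrook 7H9 with 10% OADC and added to fresh medium in 96-well plates. Test compounds came from 2 mg/mL DMF stocks, with DMF-only controls. Plates were incubated 7 days at 37 °C, then resazurin was added and read after 1 h at 37 °C. MIC was the lowest concentration preventing the blue-to-pink change.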

[12] = tested on: Staphylococcus aureus; test: Antimicrobial activity against Staphylococcus aureus ATCC 25923 after 16 to 18 hrs by […]

Row | SMILES | MIC [1] [µg/mL] | MIC [2] [µg/mL] | MIC [3] [µg/mL] | inhibition (INH) [4] [%] | MIC [5] [µg/mL] | MIC [6] [µg/mL] | Ratio [7] | MIC [8] [µg/mL] | Ratio [9] | MIC [10] [µg/mL] | MIC [11] [µg/mL] | MIC [12] [µg/mL]
1 | COc1cc(NS(=O)(=O)c2ccc(C(F)(F)F)cc2)ccc1-n1cnc(Cl)c1 | 16 (≈ 37.1 µM) | 8 (≈ 18.5 µM) | 10 (≈ 23.2 µM) | 95 | 16 (≈ 37.1 µM) | 16 (≈ 37.1 µM) | 1 | 8 (≈ 18.5 µM) | 1 | 1.25 (≈ 2.89 µM) | 0.625 (≈ 1.45 µM) | 4 (≈ 9.26 µM)
2 | COc1cc(NS(=O)(=O)c2c(F)ccc(C(F)(F)F)c2Cl)ccc1-n1cnc(Cl)c1 | 16 (≈ 33 µM) | 8 (≈ 16.5 µM) | 10 (≈ 20.7 µM) | 90 | 16 (≈ 33 µM) | 4 (≈ 8.26 µM) | 1 | 8 (≈ 16.5 µM) | 1 | 1.25 (≈ 2.58 µM) | 0.625 (≈ 1.29 µM) | 4 (≈ 8.26 µM)
3 | COc1cc(NS(=O)(=O)Cc2cccc(C(F)(F)F)c2)ccc1-n1cnc(Cl)c1 | 128 (≈ 287 µM) | 64 (≈ 144 µM) | 10 (≈ 22.4 µM) | 90 | 32 (≈ 71.8 µM) | 64 (≈ 144 µM) | 1 | 4 (≈ 8.97 µM) | 2 | – | 1.25 (≈ 2.8 µM) | 4 (≈ 8.97 µM)
4 | COc1cc(NS(=O)(=O)c2cc(F)cc(C(F)(F)F)c2)ccc1-n1cnc(Cl)c1 | 16 (≈ 35.6 µM) | 8 (≈ 17.8 µM) | 10 (≈ 22.2 µM) | 95 | 8 (≈ 17.8 µM) | 4 (≈ 8.89 µM) | 1 | 8 (≈ 17.8 µM) | 1 | 10 (≈ 22.2 µM) | 0.625 (≈ 1.39 µM) | 4 (≈ 8.89 µM)
